Laboratory results as given in ChEMBL document CHEMBL4364271, “Unveiling the Importance of Amide Protons in CSP:ComD Interactions in Streptococcus pneumoniae” (ACS Med Chem Lett, 2019).
Active and inactive are the calls of the source. The rule behind the calls is not given here. Non-standard residues stand in square brackets, D forms with d. Residues, ends and D or L forms follow the SMILES beside them. NMeR = CN[C@@H](CCCNC(=N)N)C(=O)O; NMeF = CN[C@@H](Cc1ccccc1)C(=O)O; NMeI = CC[C@H](C)[C@H](NC)C(=O)O; NMeE = CN[C@@H](CCC(=O)O)C(=O)O; NMeD = CN[C@@H](CC(=O)O)C(=O)O; NMeL = CN[C@@H](CC(C)C)C(=O)O; NMeM = CN[C@@H](CCSC)C(=O)O; NMeS = CN[C@@H](CO)C(=O)O

Key:
[1] = system: Streptococcus pneumoniae D39; assay: Antagonist activity at ComD1 receptor in Streptococcus pneumoniae D39 harboring pcomX/lacZ reporter gene assessed as inhibiton of CSP1-stimulated maximum signal at 10 uM preincubated for 30 mins followed by 50 nM CSP1 addition by ONPG based beta-galactosidase assay relative to native CSP1
Summary of the method: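 Inhibition screen: peptides at 10 μM against CSP1 50 nM (D39, ComD1) or CSP2 250 nM (TIGR4, ComD2), in comX-lacZ reporter strains. β-gal Miller units normalized to CSP alone (100%) and DMSO (0%). Triplicates over three separate trials.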

[2] = Solubility of the compound in ammonium carbonate solution at pH 8; type: physicochemical; settings: buffer
[3] = system: Streptococcus pneumoniae D39; assay: Agonist activity at ComD1 receptor in Streptococcus pneumoniae D39 harboring pcomX/lacZ reporter gene at 10 uM incubated for 30 mins by ONPG based beta-galactosidase assay relative to native CSP1
Summary of the method: (§1)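 Single-dose screen of synthetic peptide at 10 μM in wild-type reporter strains (D39 for ComD1, TIGR4 for ComD2) producing their own CSP and carrying lacZ under the comX promoter. β-gal activity in Miller units normalized to native CSP (CSP1 or CSP2, 100%); DMSO 0%. Triplicates over three separate trials.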

[4] = Agonist activity at ComD2 receptor in Streptococcus pneumoniae TIGR4 harboring pcomX/lacZ reporter gene incubated for 30 mins by ONPG based beta-galactosidase assay
Summary of the method: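 Dose-response in wild-type lacZ reporter strains (comX promoter; D39 for ComD1, TIGR4 for ComD2) producing native CSP. Peptides tested over a range of concentrations. β-gal read-out (Miller units) normalized to native CSP. EC50 reported with 95% confidence interval.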

[5] = system: Streptococcus pneumoniae TIGR4; assay: Agonist activity at ComD2 receptor in Streptococcus pneumoniae TIGR4 harboring pcomX/lacZ reporter gene at 10 uM incubated for 30 mins by ONPG based beta-galactosidase assay relative to native CSP2; summary of the method: as §1

Molecule | inhibition [1] | solubility [2] | Activity [3] | EC50 [4] | Activity [5]
CC[C@H](C)[C@H](NC(=O)[C@H](CCCNC(=N)N)NC(=O)[C@H](CCSC)NC(=O)[C@@H](N)CCC(=O)O)C(=O)N[C@@H](CO)C(=O)N[C@@H](CCCNC(=N)N)C(=O)N[C@H](C(=O)N[C@H](C(=O)N[C@@H](CC(C)C)C(=O)N(C)[C@@H](CC(=O)O)C(=O)N[C@@H](Cc1ccccc1)C(=O)N[C@@H](CC(C)C)C(=O)N[C@@H](Cc1ccccc1)C(=O)O)[C@@H](C)CC)[C@@H](C)CC (H-EMRISRIIL[NMeD]FLF-OH) | inactive | Insoluble | inactive | 0.34 µM | > 75%
CC[C@H](C)[C@H](NC(=O)[C@H](CCCNC(=N)N)NC(=O)[C@H](CCSC)NC(=O)[C@@H](N)CCC(=O)O)C(=O)N[C@@H](CO)C(=O)N[C@@H](CCCNC(=N)N)C(=O)N[C@H](C(=O)N[C@H](C(=O)N[C@@H](CC(C)C)C(=O)N[C@@H](CC(=O)O)C(=O)N[C@@H](Cc1ccccc1)C(=O)N[C@@H](CC(C)C)C(=O)N(C)[C@@H](Cc1ccccc1)C(=O)O)[C@@H](C)CC)[C@@H](C)CC (H-EMRISRIILDFL[NMeF]-OH) | inactive | Insoluble | inactive | 0.027 µM | > 75%
CC[C@H](C)[C@H](NC(=O)[C@H](CCCNC(=N)N)NC(=O)[C@H](CCSC)NC(=O)[C@@H](N)CCC(=O)O)C(=O)N[C@@H](CO)C(=O)N[C@@H](CCCNC(=N)N)C(=O)N[C@H](C(=O)N[C@H](C(=O)N[C@@H](CC(C)C)C(=O)N[C@@H](CC(=O)O)C(=O)N[C@@H](Cc1ccccc1)C(=O)N(C)[C@@H](CC(C)C)C(=O)N[C@@H](Cc1ccccc1)C(=O)O)[C@@H](C)CC)[C@@H](C)CC (H-EMRISRIILDF[NMeL]F-OH) | inactive | Insoluble | inactive |  | inactive
CC[C@H](C)[C@H](NC(=O)[C@H](CCCNC(=N)N)NC(=O)[C@H](CCSC)NC(=O)[C@@H](N)CCC(=O)O)C(=O)N[C@@H](CO)C(=O)N[C@@H](CCCNC(=N)N)C(=O)N[C@H](C(=O)N[C@H](C(=O)N[C@@H](CC(C)C)C(=O)N[C@@H](CC(=O)O)C(=O)N(C)[C@@H](Cc1ccccc1)C(=O)N[C@@H](CC(C)C)C(=O)N[C@@H](Cc1ccccc1)C(=O)O)[C@@H](C)CC)[C@@H](C)CC (H-EMRISRIILD[NMeF]LF-OH) | inactive | Insoluble | inactive |  | inactive
CC[C@H](C)[C@H](NC(=O)[C@H](CCCNC(=N)N)NC(=O)[C@H](CO)NC(=O)[C@H]([C@@H](C)CC)N(C)C(=O)[C@H](CCCNC(=N)N)NC(=O)[C@H](CCSC)NC(=O)[C@@H](N)CCC(=O)O)C(=O)N[C@H](C(=O)N[C@@H](CC(C)C)C(=O)N[C@@H](CC(=O)O)C(=O)N[C@@H](Cc1ccccc1)C(=O)N[C@@H](CC(C)C)C(=O)N[C@@H](Cc1ccccc1)C(=O)O)[C@@H](C)CC (H-EMR[NMeI]SRIILDFLF-OH) | inactive | Insoluble | inactive | > 1 µM | > 75%
CC[C@H](C)[C@H](NC(=O)[C@H](CCCNC(=N)N)NC(=O)[C@H](CCSC)NC(=O)[C@@H](N)CCC(=O)O)C(=O)N[C@@H](CO)C(=O)N[C@@H](CCCNC(=N)N)C(=O)N[C@H](C(=O)N(C)[C@H](C(=O)N[C@@H](CC(C)C)C(=O)N[C@@H](CC(=O)O)C(=O)N[C@@H](Cc1ccccc1)C(=O)N[C@@H](CC(C)C)C(=O)N[C@@H](Cc1ccccc1)C(=O)O)[C@@H](C)CC)[C@@H](C)CC (H-EMRISRI[NMeI]LDFLF-OH) | inactive | Insoluble | inactive |  | inactive
CC[C@H](C)[C@H](NC(=O)[C@H](Cc1ccccc1)N(C)C(=O)[C@H](CC(=O)O)NC(=O)[C@H](CCCNC(=N)N)NC(=O)[C@H](Cc1ccccc1)NC(=O)[C@H](Cc1ccccc1)NC(=O)[C@H](CCCCN)NC(=O)[C@H](CO)NC(=O)[C@H](CC(C)C)NC(=O)[C@H](CCCNC(=N)N)NC(=O)[C@H](CCSC)NC(=O)[C@@H](N)CCC(=O)O)C(=O)N[C@@H](CC(C)C)C(=O)N[C@@H](CCC(N)=O)C(=O)N[C@@H](CCCNC(=N)N)C(=O)O (H-EMRLSKFFRD[NMeF]ILQR-OH) |  |  | inactive | > 1 µM | > 75%
CC[C@H](C)[C@H](NC(=O)[C@H](CCCNC(=N)N)NC(=O)[C@H](CO)N(C)C(=O)[C@@H](NC(=O)[C@H](CCCNC(=N)N)NC(=O)[C@H](CCSC)NC(=O)[C@@H](N)CCC(=O)O)[C@@H](C)CC)C(=O)N[C@H](C(=O)N[C@@H](CC(C)C)C(=O)N[C@@H](CC(=O)O)C(=O)N[C@@H](Cc1ccccc1)C(=O)N[C@@H](CC(C)C)C(=O)N[C@@H](Cc1ccccc1)C(=O)O)[C@@H](C)CC (H-EMRI[NMeS]RIILDFLF-OH) | inactive | Insoluble | inactive | 0.55 µM | > 75%
CC[C@H](C)[C@H](NC(=O)[C@H](CCCNC(=N)N)NC(=O)[C@H](CCSC)NC(=O)[C@@H](N)CCC(=O)O)C(=O)N[C@@H](CO)C(=O)N[C@@H](CCCNC(=N)N)C(=O)N[C@H](C(=O)N[C@H](C(=O)N(C)[C@@H](CC(C)C)C(=O)N[C@@H](CC(=O)O)C(=O)N[C@@H](Cc1ccccc1)C(=O)N[C@@H](CC(C)C)C(=O)N[C@@H](Cc1ccccc1)C(=O)O)[C@@H](C)CC)[C@@H](C)CC (H-EMRISRII[NMeL]DFLF-OH) | inactive | Insoluble | inactive |  | inactive
CC[C@H](C)[C@H](NC(=O)[C@H](Cc1ccccc1)NC(=O)[C@H](CC(=O)O)NC(=O)[C@H](CCCNC(=N)N)NC(=O)[C@H](Cc1ccccc1)NC(=O)[C@H](Cc1ccccc1)NC(=O)[C@H](CCCCN)NC(=O)[C@H](CO)NC(=O)[C@H](CC(C)C)NC(=O)[C@H](CCCNC(=N)N)NC(=O)[C@H](CCSC)N(C)C(=O)[C@@H](N)CCC(=O)O)C(=O)N[C@@H](CC(C)C)C(=O)N[C@@H](CCC(N)=O)C(=O)N[C@@H](CCCNC(=N)N)C(=O)O (H-E[NMeM]RLSKFFRDFILQR-OH) |  |  | inactive |  | inactive
CC[C@H](C)[C@H](NC(=O)[C@H](Cc1ccccc1)NC(=O)[C@H](CC(=O)O)NC(=O)[C@H](CCCNC(=N)N)NC(=O)[C@H](Cc1ccccc1)NC(=O)[C@H](Cc1ccccc1)NC(=O)[C@H](CCCCN)NC(=O)[C@H](CO)NC(=O)[C@H](CC(C)C)NC(=O)[C@H](CCCNC(=N)N)NC(=O)[C@H](CCSC)NC(=O)[C@H](CCC(=O)O)NC)C(=O)N[C@@H](CC(C)C)C(=O)N[C@@H](CCC(N)=O)C(=O)N[C@@H](CCCNC(=N)N)C(=O)O (H-[NMeE]MRLSKFFRDFILQR-OH) |  |  | inactive |  | inactive
CC[C@H](C)[C@H](NC(=O)[C@H](Cc1ccccc1)NC(=O)[C@H](CC(=O)O)NC(=O)[C@H](CCCNC(=N)N)N(C)C(=O)[C@H](Cc1ccccc1)NC(=O)[C@H](Cc1ccccc1)NC(=O)[C@H](CCCCN)NC(=O)[C@H](CO)NC(=O)[C@H](CC(C)C)NC(=O)[C@H](CCCNC(=N)N)NC(=O)[C@H](CCSC)NC(=O)[C@@H](N)CCC(=O)O)C(=O)N[C@@H](CC(C)C)C(=O)N[C@@H](CCC(N)=O)C(=O)N[C@@H](CCCNC(=N)N)C(=O)O (H-EMRLSKFF[NMeR]DFILQR-OH) |  |  | inactive |  | inactive
H-EMRISRIILDFLFLRKK-OH |  |  |  | 0.051 µM | 
CC[C@H](C)[C@H](NC(=O)[C@H](Cc1ccccc1)NC(=O)[C@H](CC(=O)O)NC(=O)[C@H](CCCNC(=N)N)NC(=O)[C@H](Cc1ccccc1)NC(=O)[C@H](Cc1ccccc1)NC(=O)[C@H](CCCCN)NC(=O)[C@H](CO)NC(=O)[C@H](CC(C)C)NC(=O)[C@H](CCCNC(=N)N)N(C)C(=O)[C@H](CCSC)NC(=O)[C@@H](N)CCC(=O)O)C(=O)N[C@@H](CC(C)C)C(=O)N[C@@H](CCC(N)=O)C(=O)N[C@@H](CCCNC(=N)N)C(=O)O (H-EM[NMeR]LSKFFRDFILQR-OH) |  |  | inactive |  | inactive
CC[C@H](C)[C@H](NC(=O)[C@H](CCCNC(=N)N)NC(=O)[C@H](CO)NC(=O)[C@@H](NC(=O)[C@H](CCCNC(=N)N)N(C)C(=O)[C@H](CCSC)NC(=O)[C@@H](N)CCC(=O)O)[C@@H](C)CC)C(=O)N[C@H](C(=O)N[C@@H](CC(C)C)C(=O)N[C@@H](CC(=O)O)C(=O)N[C@@H](Cc1ccccc1)C(=O)N[C@@H](CC(C)C)C(=O)N[C@@H](Cc1ccccc1)C(=O)O)[C@@H](C)CC (H-EM[NMeR]ISRIILDFLF-OH) | inactive | Insoluble | inactive |  | inactive
CC[C@H](C)[C@@H](C(=O)N[C@@H](CC(C)C)C(=O)N[C@@H](CCC(N)=O)C(=O)N[C@@H](CCCNC(=N)N)C(=O)O)N(C)C(=O)[C@H](Cc1ccccc1)NC(=O)[C@H](CC(=O)O)NC(=O)[C@H](CCCNC(=N)N)NC(=O)[C@H](Cc1ccccc1)NC(=O)[C@H](Cc1ccccc1)NC(=O)[C@H](CCCCN)NC(=O)[C@H](CO)NC(=O)[C@H](CC(C)C)NC(=O)[C@H](CCCNC(=N)N)NC(=O)[C@H](CCSC)NC(=O)[C@@H](N)CCC(=O)O (H-EMRLSKFFRDF[NMeI]LQR-OH) |  |  | inactive |  | inactive
H-EMRISRIILDFLF-OH |  |  |  | 0.078 µM | 
